How the values were obtained:
Assay type in all cases: functional
Candida albicans [1] = experiment: Antimicrobial activity against azole-resistant Candida albicans isolate CA10 assessed as growth at 16 ug/ml co-treated with 0.031 ug/ml calcineurin signaling inhibitor tacrolimus after 48 hrs by microdilution checkboard technique relative to control; design: scale not given: the % may be the effect or the level left
How it was run: (§1)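 Checkerboard microdilution in RPMI 1640 (pH 7.0, 2% dextrose, 0.165 M MOPS). Azole dilutions run along columns and FK506 along rows, at 4× final concentration. Final inoculum 2.5 × 10^3 CFU/ml from Sabouraud-subcultured cells. Incubated 35°C for 48 h; OD read at 492 nm. Background from microorganism-free plates subtracted. Growth % = well OD / drug-free well OD. Triplicate on different days, values averaged.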

Candida albicans [2] = experiment: Antimicrobial activity against azole-resistant Candida albicans isolate CA10 assessed as growth at 8 ug/ml cotreated with 0.063 ug/ml calcineurin signaling inhibitor tacrolimus after 48 hrs by microdilution checkerboard technique relative to control; design: scale not given: the % may be the effect or the level left
How it was run: (§2)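 CA10 in RPMI 1640 with 2% dextrose and 0.165 M MOPS, pH 7.0. Checkerboard used twofold dilutions, with azole alone in row H and the drug-free growth control in well H1. Final inoculum was 2.5 × 10^3 CFU/ml, incubated 35°C for 48 h, with OD read at 492 nm. Growth % = background-subtracted well OD / drug-free well OD. Run in triplicate on different days.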

Candida albicans [3] = experiment: Antimicrobial activity against azole-resistant Candida albicans isolate CA10 assessed as growth at 16 ug/ml cotreated with 0.063 ug/ml calcineurin signaling inhibitor tacrolimus after 48 hrs by microdilution checkerboard technique relative to control; design: scale not given: the % may be the effect or the level left
How it was run: (§3)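 Checkerboard microdilution in MOPS-buffered RPMI 1640 (pH 7.0, 2% dextrose). Final ranges: azole 0.125–128 μg/ml (FLC) or 0.008–8 μg/ml (ITR, VRC), tacrolimus 0.002–0.125 μg/ml; solvent 1% in single-drug wells. Inoculum 2.5 × 10^3 CFU/ml, 35°C, 48 h. Growth % = background-subtracted OD492 of each well / drug-free well. Triplicate on different days.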

Candida albicans [4] = experiment: Antimicrobial activity against azole-resistant Candida albicans isolate CA10 assessed as growth at 0.5 ug/ml co-treated with 0.016 ug/ml calcineurin signaling inhibitor tacrolimus after 48 hrs by microdilution checkboard technique relative to control; design: scale not given: the % may be the effect or the level left; how it was run: as §3
Candida albicans [5] = experiment: Antimicrobial activity against azole-resistant Candida albicans isolate CA10 assessed as growth at 16 ug/ml co-treated with 0.016 ug/ml calcineurin signaling inhibitor tacrolimus after 48 hrs by microdilution checkboard technique relative to control; design: scale not given: the % may be the effect or the level left; how it was run: as §3
Candida albicans [6] = experiment: Antimicrobial activity against azole-resistant Candida albicans isolate CA10 assessed as growth at 32 ug/ml cotreated with 0.016 ug/ml calcineurin signaling inhibitor Tacrolimus after 48 hrs by microdilution checkboard technique relative to control; design: scale not given: the % may be the effect or the level left; how it was run: as §2
Candida albicans [7] = experiment: Antimicrobial activity against azole-resistant Candida albicans isolate CA10 assessed as growth at 8 ug/ml cotreated with 0.002 ug/ml calcineurin signaling inhibitor Tacrolimus after 48 hrs by microdilution checkboard technique relative to control; design: scale not given: the % may be the effect or the level left; how it was run: as §2
Candida albicans [8] = experiment: Antimicrobial activity against azole-resistant Candida albicans isolate CA10 assessed as growth at 16 ug/ml co-treated with 0.002 ug/ml calcineurin signaling inhibitor tacrolimus after 48 hrs by microdilution checkboard technique relative to control; design: scale not given: the % may be the effect or the level left; how it was run: as §3
Candida albicans [9] = experiment: Antimicrobial activity against azole-resistant Candida albicans isolate CA10 assessed as growth at 0.25 ug/ml co-treated with 0.008 ug/ml calcineurin signaling inhibitor tacrolimus after 48 hrs by microdilution checkboard technique relative to control; design: scale not given: the % may be the effect or the level left; how it was run: as §1
Candida albicans [10] = experiment: Antimicrobial activity against azole-resistant Candida albicans isolate CA10 assessed as growth at 16 ug/ml cotreated with 0.008 ug/ml calcineurin signaling inhibitor tacrolimus after 48 hrs by microdilution checkerboard technique relative to control; design: scale not given: the % may be the effect or the level left; how it was run: as §3
Candida albicans [11] = experiment: Antimicrobial activity against azole-resistant Candida albicans isolate CA10 assessed as growth at 32 ug/ml co-treated with 0.008 ug/ml calcineurin signaling inhibitor tacrolimus after 48 hrs by microdilution checkboard technique relative to control; design: scale not given: the % may be the effect or the level left; how it was run: as §2
Candida albicans [12] = experiment: Antimicrobial activity against azole-resistant Candida albicans isolate CA10 assessed as growth at 64 ug/ml co-treated with 0.008 ug/ml calcineurin signaling inhibitor tacrolimus after 48 hrs by microdilution checkboard technique relative to control; design: scale not given: the % may be the effect or the level left; how it was run: as §2
Candida albicans [13] = experiment: Antimicrobial activity against azole-resistant Candida albicans isolate CA10 assessed as growth at 128 ug/ml cotreated with 0.008 ug/ml calcineurin signaling inhibitor Tacrolimus after 48 hrs by microdilution checkboard technique relative to control; design: scale not given: the % may be the effect or the level left; how it was run: as §3
Candida albicans [14] = experiment: Antimicrobial activity against azole-resistant Candida albicans isolate CA10 assessed as growth at 2 ug/ml cotreated with 0.004 ug/ml calcineurin signaling inhibitor tacrolimus after 48 hrs by microdilution checkerboard technique relative to control; design: scale not given: the % may be the effect or the level left; how it was run: as §3
Candida albicans [15] = experiment: Antimicrobial activity against azole-resistant Candida albicans isolate CA10 assessed as growth at 0.5 ug/ml after 48 hrs by microdilution checkerboard technique relative to control; how it was run: as §3
Candida albicans [16] = experiment: Antimicrobial activity against azole-resistant Candida albicans isolate CA10 assessed as growth at 4 ug/ml after 48 hrs by microdilution checkerboard technique relative to control; how it was run: as §2
Candida albicans [17] = experiment: Antimicrobial activity against azole-resistant Candida albicans isolate CA10 assessed as growth at 16 ug/ml after 48 hrs by microdilution checkerboard technique relative to control; how it was run: as §3
Candida albicans [18] = experiment: Antimicrobial activity against azole-resistant Candida albicans isolate CA10 assessed as growth at 0.031 ug/ml after 48 hrs by microdilution checkerboard technique relative to control; how it was run: as §1
Candida albicans [19] = experiment: Antimicrobial activity against azole-susceptible Candida albicans isolate CA12 co-treated with calcineurin signaling inhibitor tacrolimus after 48 hrs by microdilution checkerboard technique; details: isolate CA12, 48 h
How it was run: (§4)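 Checkerboard microdilution in MOPS-buffered RPMI 1640 (pH 7.0, 2% dextrose) with 2.5 × 10^3 CFU/ml for 48 h at 35°C. Final FK506 was 0.002–0.125 μg/ml. Azole finals were FLC 0.125–128 μg/ml, and ITR and VRC 0.008–8 μg/ml. MIC80 is an 80% OD492 decrease vs drug-free control. Interaction was scored by FICI (synergy ≤0.5, antagonism >4) and by ΔE from triplicates.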

Candida albicans [20] = experiment: Antimicrobial activity against azole-resistant Candida albicans isolate CA15 cotreated with calcineurin signaling inhibitor Tacrolimus after 48 hrs by microdilution checkerboard technique; details: isolate CA15, 48 h; how it was run: as §4
Candida albicans [21] = experiment: Antimicrobial activity against azole-resistant Candida albicans isolate CA137 cotreated with calcineurin signaling inhibitor Tacrolimus after 48 hrs by microdilution checkerboard technique; details: isolate CA137, 48 h; how it was run: as §4
Candida albicans [22] = experiment: Antimicrobial activity against azole-resistant Candida albicans isolate CA10 assessed as growth at 2 ug/ml cotreated with 0.125 ug/ml calcineurin signaling inhibitor tacrolimus after 48 hrs by microdilution checkerboard technique relative to control; design: scale not given: the % may be the effect or the level left; how it was run: as §3
Candida albicans [23] = experiment: Antimicrobial activity against azole-resistant Candida albicans isolate CA10 assessed as growth at 8 ug/ml cotreated with 0.125 ug/ml calcineurin signaling inhibitor Tacrolimus after 48 hrs by microdilution checkboard technique relative to control; design: scale not given: the % may be the effect or the level left; how it was run: as §2
Candida albicans [24] = experiment: Antimicrobial activity against azole-resistant Candida albicans isolate CA10 assessed as growth at 128 ug/ml cotreated with 0.125 ug/ml calcineurin signaling inhibitor Tacrolimus after 48 hrs by microdilution checkboard technique relative to control; design: scale not given: the % may be the effect or the level left; how it was run: as §3

OC(Cn1cncn1)(Cn1cncn1)c1ccc(F)cc1F [FLUCONAZOLE]
Activity (Candida albicans [1]): 15%
Activity (Candida albicans [2]): 12%
Activity (Candida albicans [3]): 7%
Activity (Candida albicans [4]): 21%
Activity (Candida albicans [5]): 19%
Activity (Candida albicans [6]): 18%
Activity (Candida albicans [7]): 38%
Activity (Candida albicans [8]): 35%
Activity (Candida albicans [9]): 39%
Activity (Candida albicans [10]): 24%
Activity (Candida albicans [11]): 25%
Activity (Candida albicans [12]): 21%
Activity (Candida albicans [13]): 39%
Activity (Candida albicans [14]): 32%
Activity (Candida albicans [15]): 53%
Activity (Candida albicans [16]): 53%
Activity (Candida albicans [17]): 50%
Activity (Candida albicans [18]): 93%
MIC (Candida albicans [19]): 2 µg/mL
MIC (Candida albicans [20]): 0.5 µg/mL
MIC (Candida albicans [21]): 0.5 µg/mL
Activity (Candida albicans [22]): 12%
Activity (Candida albicans [23]): 2%
Activity (Candida albicans [24]): 0%

Source: ChEMBL document CHEMBL1151472, “In vitro interactions between tacrolimus and azoles against Candida albicans determined by different methods” (2008)
